Data on seven compounds can be found in ChEMBL document CHEMBL4359889 (Eur J Med Chem, 2019).

By logP is commonly meant a log measure of how a compound divides between an organic and an aqueous phase. One may read the logD as the decadic logarithm of the distribution of all forms, ionised or not, between an organic phase and buffer at a given pH. Read a low logD as a more hydrophilic compound. For orientation: IC50 means the concentration needed to halve the response being measured. The low end stands for greater potency in that assay, the high end for weaker potency in that assay.

The nature of data set [1]: Octanol/water partition coefficient, logP of compound at 1 uCi vortex for 5 mins and repeated for 4 times by gamma counter method. The class given is physicochemical. The procedure, abridged:
(§1)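 Vortexed 5 min, repeated four times, then centrifuged 2×5 min at 4000 rpm, 4°C. Value taken from the ratio of octanol to aqueous activity.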

Data set [2] is described as follows: Lipophilicity, log D of the compound in octanol/pH 7.4 PBS vortex at 1 uCi for 5 mins and repeated for 4 times by gamma counter method. The note with it: octanol/water, pH 7.4, 5 min. The class given is physicochemical. The gist of the method: as §1
Data set [3] can be described thus: Drug uptake in human NCI-H2228 cells harboring EML4-fused ALK variant 3 at 1 uCi incubated for 30 mins by radioactivity-based assay. The following applies: nci-h2228, 0.5 h. The class given is ADME, cell-based. The gist of the method: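 H2228 cells seeded at 10⁶ per well in RPMI-1640 with 10% FBS. Wells washed twice with ice-cold PBS, cells trypsinized 5 min at 37°C, then gamma counted. Uptake given as cpm per million cells, in triplicate.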

The nature of data set [4]: Biodistribution in nude mouse assessed as accumulation in brain tissue at 100 uCi, iv measured for 5 mins by PET imaging analysis. The class given is ADME, organism-based. The following applies: in vivo. The procedure, abridged:
(§2)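 Dynamic PET 0–10 min after injection under anesthesia, then 10-min static scans at 30 and 60 min. Regions of interest drawn on decay-corrected whole-body coronal images and converted to %ID/cc. Mean ± SD.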

Data set [5] can be described thus: Biodistribution in nude mouse assessed as accumulation in brain tissue at 100 uCi, iv measured for 10 mins by PET imaging analysis. The data set is classed as ADME, organism-based. The note with it: in vivo. The procedure, abridged:
as §2

The nature of data set [6]: Biodistribution in nude mouse assessed as accumulation in brain tissue at 100 uCi, iv measured for 30 mins by PET imaging analysis. The class given is ADME, organism-based. The following applies: in vivo, 0.5 h. The procedure, abridged:
as §2

The nature of data set [7]: Biodistribution in nude mouse assessed as accumulation in brain tissue at 100 uCi, iv measured for 60 mins by PET imaging analysis. The data set is classed as ADME, organism-based. The note with it: in vivo, 1 h. The procedure, abridged:
as §2

The nature of data set [8]: Biodistribution in nude mouse assessed as accumulation in heart tissue at 100 uCi, iv measured for 5 mins by PET imaging analysis. The data set is classed as ADME, organism-based. The note with it: in vivo. The procedure, abridged: as §2
Data set [9] in a line: Biodistribution in nude mouse assessed as accumulation in heart tissue at 100 uCi, iv measured for 10 mins by PET imaging analysis. The class given is ADME, organism-based. The following applies: in vivo. The procedure, abridged: as §2
The nature of data set [10]: Biodistribution in nude mouse assessed as accumulation in heart tissue at 100 uCi, iv measured for 30 mins by PET imaging analysis. The class given is ADME, organism-based. The following applies: in vivo, 0.5 h. The gist of the method: as §2
Data set [11] can be described thus: Biodistribution in nude mouse assessed as accumulation in heart tissue at 100 uCi, iv measured for 60 mins by PET imaging analysis. The class given is ADME, organism-based. The following applies: in vivo, 1 h. The procedure, abridged: as §2
The nature of data set [12]: Biodistribution in nude mouse assessed as accumulation in liver tissue at 100 uCi, iv measured for 5 mins by PET imaging analysis. The following applies: in vivo. The data set is classed as ADME, organism-based. The gist of the method: as §2
Data set [13] can be described thus: Biodistribution in nude mouse assessed as accumulation in liver tissue at 100 uCi, iv measured for 10 mins by PET imaging analysis. The class given is ADME, organism-based. The following applies: in vivo. The gist of the method: as §2
The nature of data set [14]: Biodistribution in nude mouse assessed as accumulation in liver tissue at 100 uCi, iv measured for 30 mins by PET imaging analysis. The following applies: in vivo, 0.5 h. The data set is classed as ADME, organism-based. The procedure, abridged:
as §2

Data set [15] can be described thus: Biodistribution in nude mouse assessed as accumulation in liver tissue at 100 uCi, iv measured for 60 mins by PET imaging analysis. The note with it: in vivo, 1 h. The class given is ADME, organism-based. The procedure, abridged: as §2
The nature of data set [16]: Biodistribution in nude mouse assessed as accumulation in kidney tissue at 100 uCi, iv measured for 5 mins by PET imaging analysis. The data set is classed as ADME, organism-based. The following applies: in vivo. The gist of the method:
as §2

A short description of data set [17]: Biodistribution in nude mouse assessed as accumulation in kidney tissue at 100 uCi, iv measured for 10 mins by PET imaging analysis. The following applies: in vivo. The class given is ADME, organism-based. The procedure, abridged: as §2
A short description of data set [18]: Biodistribution in nude mouse assessed as accumulation in kidney tissue at 100 uCi, iv measured for 30 mins by PET imaging analysis. The data set is classed as ADME, organism-based. The note with it: in vivo, 0.5 h. The gist of the method:
as §2

A short description of data set [19]: Biodistribution in nude mouse assessed as accumulation in kidney tissue at 100 uCi, iv measured for 60 mins by PET imaging analysis. The data set is classed as ADME, organism-based. The following applies: in vivo, 1 h. The gist of the method:
as §2

Data set [20] can be described thus: Biodistribution in nude mouse assessed as accumulation in muscle tissue at 100 uCi, iv measured for 5 mins by PET imaging analysis. The data set is classed as ADME, organism-based. The following applies: in vivo. The procedure, abridged:
as §2

Data set [21] in a line: Biodistribution in nude mouse assessed as accumulation in muscle tissue at 100 uCi, iv measured for 10 mins by PET imaging analysis. The class given is ADME, organism-based. The note with it: in vivo. The procedure, abridged:
as §2

A short description of data set [22]: Biodistribution in nude mouse assessed as accumulation in muscle tissue at 100 uCi, iv measured for 30 mins by PET imaging analysis. The class given is ADME, organism-based. The following applies: in vivo, 0.5 h. The gist of the method: as §2
A short description of data set [23]: Biodistribution in nude mouse assessed as accumulation in muscle tissue at 100 uCi, iv measured for 60 mins by PET imaging analysis. The note with it: in vivo, 1 h. The data set is classed as ADME, organism-based. The gist of the method:
as §2

The nature of data set [24]: Drug uptake in human H441 cells at 1 uCi incubated for 30 mins by radioactivity-based assay. The class given is ADME, cell-based. The following applies: nci-h441, 0.5 h. The procedure, abridged: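 Medium removed, two ice-cold PBS washes, trypsinised 5 min at 37°C, gamma counted. Uptake expressed as counts per minute per million cells; triplicate.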
Data set [25] deals with NCI-H2228. Kind of data set: Cytotoxicity in human NCI-H2228 cells harboring EML4-fused ALK variant 3 incubated for 72 hrs by alamar blue reagent based assay. The class given is functional, cell-based. The note with it: NCI-H2228, 72 h.
The subject of data set [26] is NCI-H441. Kind of data set: Cytotoxicity in human H441 cells incubated for 72 hrs by alamar blue reagent based assay. The data set is classed as cell-based. The gist of the method:
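Cells seeded at 8,000 per well in RPMI-1640 with 10% FBS, dosed next day across a concentration range for 72 h. Alamar Blue (1:10, in phenol red-free RPMI with 10% FBS) added for 4 h, fluorescence read at ex 530/em 580 nm. IC50 from curve fit; triplicate in three independent sets, mean ± SD.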
Background: Resazurin is reduced to fluorescent resorufin, in cell work by metabolically active cells.

In [1], `Cc1cc(Nc2ncc(Cl)c(Nc3ccccc3S(=O)(=O)C(C)C)n2)c(OC(C)C)cc1C1CCN(CC[18F])CC1` registered a logP of 0.97. In addition, the logD in data set [2] is reported as 1.51. For the same compound, the Drug uptake entry in [3] was “Active”; in data set [4], 6.6 %ID/cc; in data set [5], 6.5 %ID/cc; in data set [6], 4.6 %ID/cc; in data set [7] it was 4 %ID/cc; in data set [8], 9.1 %ID/cc. For the same compound, the Drug uptake in [9] is reported as 7 %ID/cc; in data set [10], 3.1 %ID/cc; in [11], 2.6 %ID/cc; in data set [12], 16.8 %ID/cc; in data set [13] it was 17.9 %ID/cc; in [14], 9.5 %ID/cc. For the same compound, the Drug uptake came out at 6.4 %ID/cc in data set [15]; 20.2 %ID/cc in data set [16]; 18.2 %ID/cc in [17]; 7.2 %ID/cc in data set [18]; 5.7 %ID/cc in data set [19]; 3.6 %ID/cc in data set [20]. The figures for the Drug uptake in [21], in data set [22] and in data set [23] were 3.9 %ID/cc, 2.4 %ID/cc and 2.1 %ID/cc, respectively.
Consider `CCc1cc2c(cc1N1CCC(N3CCOCC3)CC1)C(C)(C)c1c(c3ccc(C#N)cc3n1CC[18F])C2=O`, for which the Drug uptake entry in [24] is “Active”.
On to `CCc1cc2c(cc1N1CCC(N3CCOCC3)CC1)C(C)(C)c1c(c3ccc(C#N)cc3n1CCF)C2=O`, for which the IC50 is 0.01 µM in [25] and “Non-Toxic” in data set [26].
As to `Cc1cc(Nc2ncc(Cl)c(Nc3ccccc3S(=O)(=O)C(C)C)n2)c(OC(C)C)cc1C1CCN(CCF)CC1`, in [25], half-maximal inhibition (IC50) required 24.2 µM.
For `C[C@@H](Oc1cc(-c2cnn(C3CCN(CC[18F])CC3)c2)cnc1N)c1c(Cl)ccc(F)c1Cl`, the figures for the Drug uptake result in [3], in data set [7] and in data set [23] were “Active”, 1.8 %ID/cc and 1.2 %ID/cc, respectively.
As for `C[C@@H](Oc1cc(-c2cnn(C3CCN(CCF)CC3)c2)cnc1N)c1c(Cl)ccc(F)c1Cl`, the IC50 in data set [25] came to 7.5 µM.
On to `CCc1cc2c(cc1N1CCC(N3CCOCC3)CC1)C(C)(C)c1[nH]c3cc(C#N)ccc3c1C2=O` [ALECTINIB], for which, in data set [26], the IC50 entry is given as “Non-Toxic”.
